Measurements from ChEMBL document CHEMBL1268974, “Synthesis and antitumour activity of glycyrrhetinic acid derivatives” (Bioorg Med Chem, 2010).
Calls of active or inactive are those of the source. The rule behind the calls is not given here.

Experiments:
DLD-1 = experiment: Cytotoxicity against human DLD1 cells after 96 hrs by SRB assay; type: functional, cell-based
MCF7 = experiment: Cytotoxicity against human MCF7 cells after 96 hrs by SRB assay; type: functional, cell-based
[1] = Cytotoxicity against human A253 cells after 96 hrs by SRB assay; type: functional, cell-based
A549 [2] = experiment: Cytotoxicity against human A549 cells after 96 hrs by SRB assay; type: functional, cell-based
[3] = Cytotoxicity against human Lipo cells after 96 hrs by SRB assay; type: functional, cell-based
8505C = experiment: Cytotoxicity against human 8505C cells after 96 hrs by SRB assay; type: functional, cell-based
A2780 = experiment: Cytotoxicity against human A2780 cells after 96 hrs by SRB assay; type: functional, cell-based
SW-1736 = experiment: Cytotoxicity against human SW1736 cells after 96 hrs by SRB assay; type: functional, cell-based
[4] = Cytotoxicity against mouse NIH/3T3 cells after 96 hrs by SRB assay; type: cell-based; conditions: NIH3T3, 96 h
FaDu = experiment: Cytotoxicity against human FADU cells after 96 hrs by SRB assay; type: functional, cell-based
[5] = Cytotoxicity against human 518A2 cells after 96 hrs by SRB assay; type: functional, cell-based; conditions: 518A2, 96 h
SW480 = experiment: Cytotoxicity against human SW480 cells after 96 hrs by SRB assay; type: functional, cell-based; conditions: SW480, 96 h
HCT-8 = experiment: Cytotoxicity against human HCT8 cells after 96 hrs by SRB assay; type: functional, cell-based; conditions: HCT-8, 96 h
HCT-116 = experiment: Cytotoxicity against human HCT116 cells after 96 hrs by SRB assay; type: functional, cell-based; conditions: HCT-116, 96 h
HT-29 = experiment: Cytotoxicity against human HT-29 cells after 96 hrs by SRB assay; type: functional, cell-based; conditions: HT-29, 96 h
A-431 = experiment: Cytotoxicity against human A431 cells after 96 hrs by SRB assay; type: functional, cell-based; conditions: A-431, 96 h
A2780 (Homo sapiens) = experiment: Induction of apoptosis in human A2780 cells assessed as DNA ladder formation at IC90 concentration after 24 hrs by agarose gel electrophoresis
A549 [6] = experiment: Induction of apoptosis in human A549 cells at IC90 concentration after 24 to 48 hrs using acridine orange/ethidium bromide dye by fluorescence microscopic analysis; type: functional, cell-based
How it was run: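 About 500,000 cells were seeded in flasks and grown for 24 h, then the medium was replaced with compound-containing medium. After 24–48 h, floating cells in the supernatant were pelleted, washed and resuspended in PBS, mixed with acridine orange/ethidium bromide and examined by fluorescence microscopy. Green nuclear fluorescence was scored as apoptotic and red nuclei as necrotic.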

Structure (SMILES) | IC50 (FaDu) [µM] | IC50 (DLD-1; Homo sapiens, DLD-1, 96 h) [µM] | IC50 (MCF7; Homo sapiens, MCF7, 96 h) [µM] | IC50 [5] [µM] | IC50 ([1]; Homo sapiens, A253, 96 h) [µM] | IC50 (A549 [2]; Homo sapiens, A549, 96 h) [µM] | IC50 ([3]; Homo sapiens, Lipo, 96 h) [µM] | IC50 (SW480) [µM] | IC50 (8505C; Homo sapiens, 8505C, 96 h) [µM] | IC50 (A2780; Homo sapiens, A2780, 96 h) [µM] | IC50 (HCT-8) [µM] | IC50 (HCT-116) [µM] | IC50 (HT-29) [µM] | IC50 (A-431) [µM] | IC50 (SW-1736; Homo sapiens, SW-1736, 96 h) [µM] | also measured
COC(=O)[C@@]1(C)CC[C@]2(C)CC[C@]3(C)C(=CC(=O)[C@@H]4[C@@]5(C)CC[C@H](OC(=O)CCN)C(C)(C)[C@@H]5CC[C@]43C)[C@@H]2C1 [listing 1 of 2 here] | – | – | – | – | – | – | – | – | – | – | – | – | – | – | – | IC50 (DLD-1; dld-1): 3.52 µM; IC50 (MCF7; mcf7): 2.43 µM; IC50 ([1]; a253): 2.51 µM; IC50 (A549 [2]; a549): 1.61 µM; IC50 ([3]; lipo): 3.55 µM; IC50 (8505C; 8505c): 2.51 µM; IC50 (A2780; a2780): 1.56 µM; IC50 (SW-1736; sw-1736): 2.48 µM
CC1(C)[C@@H](O)CC[C@]2(C)[C@H]3C(=O)C=C4[C@@H]5C[C@@](C)(C(=O)OCc6ccccc6)CC[C@]5(C)CC[C@@]4(C)[C@]3(C)CC[C@@H]12 | 5.48 | 22.7 | 13.5 | 18.2 | 10.7 | 6.15 | 11.5 | 6.17 | 8.1 | 20.3 | 25.2 | 20.6 | 11.5 | 23.6 | 2.74 | IC50 [4]: 21 µM
COC(=O)[C@@]1(C)CC[C@]2(C)CC[C@]3(C)C(=CC(=O)[C@@H]4[C@@]5(C)CC[C@H](OC(=O)[C@H](C)N)C(C)(C)[C@@H]5CC[C@]43C)[C@@H]2C1 [listing 1 of 3 here] | 4.52 | 4.49 | 3.54 | 3.54 | 3.61 | 2.77 | 4.3 | 3.52 | 4.31 | 2.98 | 2.8 | 2.74 | 2.87 | 3.48 | 3.22 | –
COC(=O)[C@@]1(C)CC[C@]2(C)CC[C@]3(C)C(=CC(=O)[C@@H]4[C@@]5(C)CC[C@H](OC(=O)CCN)C(C)(C)[C@@H]5CC[C@]43C)[C@@H]2C1 [listing 2 of 2 here] | – | – | – | – | – | – | – | – | – | – | – | – | – | – | – | Activity (A2780 (Homo sapiens)): Active; Activity (A549 [6]): Active
COC(=O)[C@@]1(C)CC[C@]2(C)CC[C@]3(C)C(=CC(=O)[C@@H]4[C@@]5(C)CC[C@H](OC(=O)[C@H](C)N)C(C)(C)[C@@H]5CC[C@]43C)[C@@H]2C1 [listing 2 of 3 here] | – | – | – | – | – | – | – | – | – | – | – | – | – | – | – | Activity (A549 [6]): Active
CC1(C)[C@@H](O)CC[C@]2(C)[C@H]3C(=O)C=C4[C@@H]5C[C@@](C)(C(=O)O)CC[C@]5(C)CC[C@@]4(C)[C@]3(C)CC[C@@H]12 [ENOXOLONE] | 84.5 | 81.2 | 84.7 | 83.9 | 80.8 | 82.8 | 81.4 | 86.8 | 86.5 | 74.6 | 78.9 | 78.8 | 80.1 | 79.6 | 76.9 | IC50 [4]: 18.5 µM; Activity (A549 [6]): Active
CC(C)OC(=O)[C@@]1(C)CC[C@]2(C)CC[C@]3(C)C(=CC(=O)[C@@H]4[C@@]5(C)CC[C@H](OC(=O)[C@@H](C)N)C(C)(C)[C@@H]5CC[C@]43C)[C@@H]2C1 | 5.48 | 5.67 | 3.52 | 5.48 | 3.5 | 3.17 | 4.73 | 3.47 | 3.51 | 1.7 | 3.32 | 4.82 | 3.47 | 3.11 | 3.46 | Activity (A549 [6]): Active
COC(=O)[C@@]1(C)CC[C@]2(C)CC[C@]3(C)C(=CC(=O)[C@@H]4[C@@]5(C)CC[C@H](OC(=O)[C@@H](C)N)C(C)(C)[C@@H]5CC[C@]43C)[C@@H]2C1 | 2.25 | 3.35 | 2.25 | 2.26 | 2.26 | 2.26 | 3.56 | 3.52 | 2.92 | 2.24 | 2.26 | 2.25 | 2.8 | 2.36 | 2.25 | –
COC(=O)[C@@]1(C)CC[C@]2(C)CC[C@]3(C)C(=CC(=O)[C@@H]4[C@@]5(C)CC[C@H](OC(=O)CN)C(C)(C)[C@@H]5CC[C@]43C)[C@@H]2C1 [listing 1 of 3 here] | – | 8.59 | 7.1 | – | 6.26 | 6.42 | 7.54 | – | 7.45 | 5.99 | – | – | – | – | 6.33 | –
COC(=O)[C@@]1(C)CC[C@]2(C)CC[C@]3(C)C(=CC(=O)[C@@H]4[C@@]5(C)CC[C@H](O)C(C)(C)[C@@H]5CC[C@]43C)[C@@H]2C1 | 23.4 | 26.1 | 22.1 | 27.5 | 19.4 | 23.5 | 20.5 | 16.1 | 26.1 | 25.5 | 24.4 | 22.1 | 27.5 | 25.3 | 34.9 | IC50 [4]: 22.8 µM
CCOC(=O)[C@@]1(C)CC[C@]2(C)CC[C@]3(C)C(=CC(=O)[C@@H]4[C@@]5(C)CC[C@H](O)C(C)(C)[C@@H]5CC[C@]43C)[C@@H]2C1 | 23.8 | 28.1 | 18.6 | 25.2 | 25 | 22.7 | 27.7 | 19.1 | 24.6 | 27 | 43.4 | 21.6 | 22.1 | 23.4 | 13.4 | IC50 [4]: 23.7 µM
COC(=O)[C@@]1(C)CC[C@]2(C)CC[C@]3(C)C(=CC(=O)[C@@H]4[C@@]5(C)CC[C@H](OC(=O)CN)C(C)(C)[C@@H]5CC[C@]43C)[C@@H]2C1 [listing 2 of 3 here] | – | – | – | – | – | – | – | – | – | – | – | – | – | – | – | IC50 (DLD-1; dld-1): 6.42 µM; IC50 (MCF7; mcf7): 5.73 µM; IC50 ([1]; a253): 5.5 µM; IC50 (A549 [2]; a549): 5.54 µM; IC50 ([3]; lipo): 5.92 µM; IC50 (8505C; 8505c): 5.71 µM; IC50 (A2780; a2780): 4.32 µM; IC50 (SW-1736; sw-1736): 5.62 µM
CC(C)OC(=O)[C@@]1(C)CC[C@]2(C)CC[C@]3(C)C(=CC(=O)[C@@H]4[C@@]5(C)CC[C@H](OC(=O)[C@H](C)N)C(C)(C)[C@@H]5CC[C@]43C)[C@@H]2C1 | 5.39 | 5.54 | 3.52 | 5.09 | 3.51 | 3.43 | 3.53 | 3.5 | 3.49 | 2.08 | 5.13 | 5.03 | 4.6 | 3.49 | 3.54 | –
CC(C)OC(=O)[C@@]1(C)CC[C@]2(C)CC[C@]3(C)C(=CC(=O)[C@@H]4[C@@]5(C)CC[C@H](O)C(C)(C)[C@@H]5CC[C@]43C)[C@@H]2C1 | 14.4 | 27.6 | 16 | 18.2 | 15.8 | 14.4 | 15.9 | 15.3 | 14.2 | 24.9 | 24.1 | 26.4 | 16 | 32 | 12.8 | IC50 [4]: 32.4 µM
COC(=O)[C@@]1(C)CC[C@]2(C)CC[C@]3(C)C(=CC(=O)[C@@H]4[C@@]5(C)CC[C@H](OC(=O)[C@H](C)N)C(C)(C)[C@@H]5CC[C@]43C)[C@@H]2C1 [listing 3 of 3 here] | – | – | – | – | – | – | – | – | – | – | – | – | – | – | – | IC50 (DLD-1; dld-1): 3.61 µM; IC50 (MCF7; mcf7): 3.89 µM; IC50 ([1]; a253): 3.5 µM; IC50 (A549 [2]; a549): 3.52 µM; IC50 ([3]; lipo): 3.52 µM; IC50 (8505C; 8505c): 3.58 µM; IC50 (A2780; a2780): 2.31 µM; IC50 (SW-1736; sw-1736): 3.98 µM
COC(=O)[C@@]1(C)CC[C@]2(C)CC[C@]3(C)C(=CC(=O)[C@@H]4[C@@]5(C)CC[C@H](OC(=O)CN)C(C)(C)[C@@H]5CC[C@]43C)[C@@H]2C1 [listing 3 of 3 here] | – | – | – | – | – | – | – | – | – | – | – | – | – | – | – | Activity (A549 [6]): Active
CCOC(=O)[C@@]1(C)CC[C@]2(C)CC[C@]3(C)C(=CC(=O)[C@@H]4[C@@]5(C)CC[C@H](OC(=O)[C@@H](C)N)C(C)(C)[C@@H]5CC[C@]43C)[C@@H]2C1 | 3.9 | 4.49 | 3.55 | 2.76 | 2.55 | 4.35 | 4.13 | 3.32 | 4.43 | 3.26 | 2.42 | 4.25 | 4.38 | 2.76 | 4.11 | –
CCOC(=O)[C@@]1(C)CC[C@]2(C)CC[C@]3(C)C(=CC(=O)[C@@H]4[C@@]5(C)CC[C@H](OC(=O)[C@H](C)N)C(C)(C)[C@@H]5CC[C@]43C)[C@@H]2C1 | 4.25 | 3.72 | 3.55 | 2.72 | 2.33 | 3.43 | 2.74 | 2.79 | 3.87 | 2.59 | 2.21 | 2.82 | 2.5 | 2.27 | 2.92 | –
